Results on one compound are retold here after ChEMBL document CHEMBL4011623, “Development of 1-((1,4-trans)-4-Aryloxycyclohexyl)-3-arylurea Activators of Heme-Regulated Inhibitor as Selective Activators of the Eukaryotic Initiation Factor 2 Alpha (eIF2α) Phosphorylation Arm of the Integrated Endoplasmic Reticulum Stress Response” (J Med Chem, 2017).

For data set [1], the system named is Mus musculus. As to the kind of experiment: Toxicity in NU008 nude mouse xenografted with human CRL2813 cells assessed as histopathologic change in spleen at 150 mg/kg, ip qd administered for 4 days followed by 4 days off and 3 days on for total 28 days. Type of data set: organism-based. The following applies: in vivo. In outline: (§1)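 Xenograft-bearing nude mice dosed i.p. on the 28-day intermittent schedule (150 or 37.5 mg/kg in NMP/Cremophor EL/water). Euthanized at the end of treatment; organs harvested, fixed and examined histopathologically.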

Data set [2] concerns Mus musculus. The experiment in a line: Nephrotoxicity in NU008 nude mouse xenografted with human CRL2813 cells at 150 mg/kg, ip qd administered for 4 days followed by 4 days off and 3 days on for total 28 days. Type of data set: toxicity, organism-based. The conditions noted are these: in vivo. The method in brief:
as §1
A general note: A xenograft is tissue or cells of one species grown in another, often human tumour cells in immunodeficient mice.

Data set [3] concerns Mus musculus. As to the kind of experiment: Neurotoxicity in NU008 nude mouse xenografted with human CRL2813 cells at 150 mg/kg, ip qd administered for 4 days followed by 4 days off and 3 days on for total 28 days. It is filed as toxicity, organism-based. The following applies: in vivo. In outline: as §1
Data set [4] is described as follows: Effect on beta actin protein expression in human CRL2813 cells at 5 uM after 8 hrs by Western blot analysis. It is filed as ADME, cell-based. The following applies: crl2813, 8 h. The method in brief: (§2)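 CRL-2813 cells at 70% confluence in serum-containing, antibiotic-free medium; treated at 5 μM for 8 h. Lysed in M-PER on ice for 30 min, equal protein by BCA, SDS-PAGE and immunoblot for CHOP, cyclin D1 and β-actin. Blots representative of three independent experiments.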

The nature of data set [5]: Apparent half life in NU008 nude mouse xenografted with human CRL2813 cells at 40 mg/kg, ip by LC-MS analysis. Type of data set: ADME, organism-based. The conditions noted are these: in vivo, read-out: t1/2(app) (converted). The method in brief:
(§3)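 Single i.p. dose of 40 mg/kg. Blood sampled before and at 0.5, 1, 2, 4, 6, 24, 48 and 72 h, mixed with 0.1% EDTA. Whole-blood levels quantified by LC-MS/MS (C18 column at 45 °C) against a standard curve. At least three mice per time point, mean ± SEM.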

Data set [6] has as its target Eukaryotic translation initiation factor 2-alpha kinase 1 (Homo sapiens) (UniProt Q9BQI3). As to the kind of experiment: Activation of HRI in human CRL2813 cells assessed as increase in eIF2alpha phosphorylation at 5 uM after 2 hrs by Western blot analysis. Type of data set: cell-based. In outline: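 Adherent CRL-2813 melanoma cells exposed to 5 μM for 2 h. Lysates immunoblotted with anti-phosphoserine-51 eIF2α and anti-total eIF2α antibodies after BCA normalization and SDS-PAGE. Gels representative of three independent experiments.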

Data set [7] has as its system Mus musculus. As to the kind of experiment: Toxicity in NU008 nude mouse xenografted with human CRL2813 cells assessed as histopathologic change in bone marrow at 150 mg/kg, ip qd administered for 4 days followed by 4 days off and 3 days on for total 28 days. The conditions noted are these: in vivo. It is filed as organism-based. In outline:
as §1

Data set [8] concerns Mus musculus. As to the kind of experiment: Hepatotoxicity in NU008 nude mouse xenografted with human CRL2813 cells at 150 mg/kg, ip qd administered for 4 days followed by 4 days off and 3 days on for total 28 days. Type of data set: toxicity, organism-based. The following applies: in vivo. The method in brief: as §1
A short description of data set [9]: Antitumor activity against human CRL2813 cells xenografted in NU008 nude mouse assessed as tumor growth inhibition at 37.5 mg/kg, ip qd administered for 4 days followed by 4 days off and 3 days on for total 28 days relative to control. The conditions noted are these: read-out: TGI. Type of data set: functional. In outline:
(§4)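 Male nude mice injected s.c. with CRL-2813 cells; once tumors reached 100–150 mm3, randomized into groups of nine. Given i.p. q.d. at 150 or 37.5 mg/kg (4 days on, 4 off, 3 on; 28 days total) in NMP/Cremophor EL/water at 1 μl/g. Vehicle controls received the mixture alone. Body weight measured twice weekly; tumors by caliper weekly. Mean ± SEM.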

In data set [10] the target is Eukaryotic translation initiation factor 2-alpha kinase 1 (Mus musculus) (UniProt Q9Z2R9). The experiment in a line: Activation of HRI in mouse KLN cells transfected with 5'UTR of ATF-4 mRNA fused firefly luciferase mRNA and 5'UTR lacking uORF fused renila luciferase mRNA assessed as increase in eIF2alpha phosphorylation by measuring ratio of firefly luciferase to renila luciferase after 16 hrs. It is filed as cell-based.
Chain of Eukaryotic translation initiation factor 2-alpha kinase 1 (Mus musculus) (Q9Z2R9 whole entry, the tested form may be a part): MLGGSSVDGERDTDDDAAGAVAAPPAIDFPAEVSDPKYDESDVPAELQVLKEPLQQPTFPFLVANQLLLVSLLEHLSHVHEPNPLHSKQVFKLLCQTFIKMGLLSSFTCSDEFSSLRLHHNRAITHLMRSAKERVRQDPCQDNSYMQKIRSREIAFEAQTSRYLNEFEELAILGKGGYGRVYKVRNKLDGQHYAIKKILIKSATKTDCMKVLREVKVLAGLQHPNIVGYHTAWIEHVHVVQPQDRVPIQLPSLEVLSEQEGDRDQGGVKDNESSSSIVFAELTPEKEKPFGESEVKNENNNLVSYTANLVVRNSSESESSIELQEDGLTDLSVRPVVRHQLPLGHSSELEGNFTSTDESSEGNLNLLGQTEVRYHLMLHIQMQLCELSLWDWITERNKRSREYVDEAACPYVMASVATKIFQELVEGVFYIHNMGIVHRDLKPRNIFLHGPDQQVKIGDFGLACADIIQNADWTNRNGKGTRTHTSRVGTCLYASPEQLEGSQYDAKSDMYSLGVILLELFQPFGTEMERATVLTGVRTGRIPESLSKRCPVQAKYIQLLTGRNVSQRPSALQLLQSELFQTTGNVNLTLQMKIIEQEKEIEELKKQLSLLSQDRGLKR

Data set [11] addresses Eukaryotic translation initiation factor 2-alpha kinase 1 (Homo sapiens) (UniProt Q9BQI3). The experiment in a line: Activation of HRI in human CRL2813 cells assessed as increase in CHOP protein expression at 5 uM after 8 hrs by Western blot analysis. Type of data set: cell-based. The method in brief:
as §2
Background: In western blotting, separated proteins are transferred to a membrane and probed.

For data set [12], the target named is Eukaryotic translation initiation factor 2-alpha kinase 1 (Mus musculus) (UniProt Q9Z2R9). As to the kind of experiment: Activation of HRI in mouse KLN cells transfected with 5'UTR of ATF-4 mRNA fused firefly luciferase mRNA and 5'UTR lacking uORF fused renila luciferase mRNA assessed as increase in eIF2alpha phosphorylation by measuring ratio of firefly luciferase to renila luciferase at 5 uM after 16 hrs. It is filed as cell-based.

A short description of data set [13]: Antiproliferative activity against human CRL2813 cells after 5 days by sulforhodamine B assay. It is filed as functional, cell-based. The conditions noted are these: CRL2813, 120 h. The method in brief:
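CRL-2813 melanoma cells grown 5 days with 0.5–20 μM compound, then fixed in cold 10% TCA and stained with sulforhodamine B. Bound dye measured. Growth % = 100×(T−T0)/(C−T0), with T0 at time zero. IC50 is the concentration giving 50% growth inhibition.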
(In SRB staining, fixed cells bind dye roughly in proportion to their protein.)

The target in data set [14] is Eukaryotic translation initiation factor 2-alpha kinase 1 (Homo sapiens) (UniProt Q9BQI3). The experiment in a line: Activation of HRI in human CRL2813 cells assessed as induction of CHOP mRNA level at 5 uM by real-time PCR relative to 18S RNA. It is filed as cell-based. The method in brief:
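Fold induction of CHOP mRNA in cells treated at 5 μM, normalized to 18S RNA and expressed relative to DMSO (set to 1). Triplicate samples, three independent experiments, mean ± SEM.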

A short description of data set [15]: Tmax in NU008 nude mouse xenografted with human CRL2813 cells at 40 mg/kg, ip by LC-MS analysis. It is filed as ADME, organism-based. The conditions noted are these: in vivo. The method in brief: as §3
Data set [16] relates to Mus musculus. The experiment in a line: Induction of eIF2alpha phosphorylation in tumor of NU008 nude mouse xenografted with human CRL2813 cells at 37.5 to 150 mg/kg, ip qd administered for 3 days by Western blot analysis. Type of data set: functional, organism-based. In outline: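 Mice bearing ~200 mm3 CRL-2813 xenografts injected on three consecutive days with vehicle or the same doses used in the efficacy study. Tumors excised, lysed and immunoblotted for phosphorylated and total eIF2α.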

The target in data set [17] is Eukaryotic translation initiation factor 2-alpha kinase 1 (Homo sapiens) (UniProt Q9BQI3). As to the kind of experiment: Activation of HRI in human CRL2813cells assessed as decrease in cyclin D1 protein expression at 5 uM after 8 hrs by Western blot analysis. The method in brief: as §2
Chain of Eukaryotic translation initiation factor 2-alpha kinase 1 (Homo sapiens) (Q9BQI3 whole entry): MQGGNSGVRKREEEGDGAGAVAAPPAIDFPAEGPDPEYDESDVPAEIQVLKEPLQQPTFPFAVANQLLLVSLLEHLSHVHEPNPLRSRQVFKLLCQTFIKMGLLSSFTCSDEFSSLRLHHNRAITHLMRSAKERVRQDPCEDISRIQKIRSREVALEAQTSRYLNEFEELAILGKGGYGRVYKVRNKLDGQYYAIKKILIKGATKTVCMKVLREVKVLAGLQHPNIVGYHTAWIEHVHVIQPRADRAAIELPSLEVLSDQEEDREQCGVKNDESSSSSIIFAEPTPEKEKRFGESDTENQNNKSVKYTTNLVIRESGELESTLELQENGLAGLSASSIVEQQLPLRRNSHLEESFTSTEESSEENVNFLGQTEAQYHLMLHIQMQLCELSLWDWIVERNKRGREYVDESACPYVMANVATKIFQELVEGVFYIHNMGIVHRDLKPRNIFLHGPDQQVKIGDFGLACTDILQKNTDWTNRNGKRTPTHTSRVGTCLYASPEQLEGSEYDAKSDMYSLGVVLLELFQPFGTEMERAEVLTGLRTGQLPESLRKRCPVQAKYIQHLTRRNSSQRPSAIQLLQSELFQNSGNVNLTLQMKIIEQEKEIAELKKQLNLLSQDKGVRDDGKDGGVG
Data set [18] concerns Mus musculus. The experiment in a line: Toxicity in NU008 nude mouse xenografted with human CRL2813 cells assessed as body weight change at 37.5 mg/kg, ip qd administered for 4 days followed by 4 days off and 3 days on for total 28 days. The following applies: in vivo. Type of data set: organism-based. The method in brief:
as §4

The target of data set [19] is Eukaryotic translation initiation factor 2-alpha kinase 1 (Mus musculus) (UniProt Q9Z2R9). As to the kind of experiment: Activation of HRI in mouse KLN cells transfected with 5'UTR of ATF-4 mRNA fused firefly luciferase mRNA and 5'UTR lacking uORF fused renila luciferase mRNA assessed as increase in eIF2alpha phosphorylation by measuring ratio of firefly luciferase to renila luciferase at 1.25 uM after 16 hrs. Type of data set: cell-based.

Data set [20] has as its system Mus musculus. The experiment in a line: Toxicity in NU008 nude mouse xenografted with human CRL2813 cells assessed as body weight change at 150 mg/kg, ip qd administered for 4 days followed by 4 days off and 3 days on for total 28 days. Type of data set: organism-based. The following applies: in vivo. The method in brief: as §4
For data set [21], the system named is Mus musculus. As to the kind of experiment: Cardiotoxicity in NU008 nude mouse xenografted with human CRL2813 cells at 150 mg/kg, ip qd administered for 4 days followed by 4 days off and 3 days on for total 28 days. It is filed as toxicity, organism-based. The conditions noted are these: in vivo. In outline:
as §1

In the next data set the test system is CRL2813. The experiment in a line: Antitumor activity against human CRL2813 cells xenografted in ip dosed NU008 nude mouse assessed as tumor growth inhibition administered qd for 4 days followed by 4 days off and 3 days on for total 28 days. Type of data set: functional, organism-based. In outline: as §4
The nature of data set [22]: Antitumor activity against human CRL2813 cells xenografted in NU008 nude mouse assessed as tumor growth inhibition at 150 mg/kg, ip qd administered for 4 days followed by 4 days off and 3 days on for total 28 days relative to control. It is filed as functional. The conditions noted are these: read-out: TGI. In outline:
as §4

pIC50: −log10 of the molar value. Calls of active or inactive are those of the source. No cut-off for these calls is given here.

By pIC50 is commonly meant −log10 of the IC50, conventionally taken in molar units. Lower therefore signals a high IC50. The term Tmax denotes the time at which the peak concentration occurs. `N#Cc1cc(NC(=O)N[C@H]2CC[C@H](Oc3ccc(C(F)(F)F)cc3)CC2)cc(C(F)(F)F)c1`: the Activity entry (with Mus musculus [1]; in the data set with Mus musculus [2]; with Mus musculus [3]; in data set [4]; in the data set with Mus musculus [7]; in the data set with Mus musculus [8]) was “Non-Toxic” each time. Further, the Activity result is “Dose-dependent effect” in [10], below 10% with Mus musculus [18], below 10% with Mus musculus [20] and “Non-Toxic” in the data set on Mus musculus [21]. In addition, the half-life in data set [5] is 40 h. Moreover, the outcome (in [6]; in data set [11]; in the data set on Mus musculus [16]; in data set [17]) was Active. Besides, in data set [9], the inhibition in vivo at 37.5 mg/kg was determined as 50%. The results for the Ratio in data set [12] and in [19] were 13.2 and 5.65, respectively. Moreover, the pIC50 in [13] is 6.60. In addition, the fold change (FC) in [14] was found to be 9.87. In addition, the Tmax in data set [15] lay within 6 to 24 h. Further, the TGI entry in the data set with CRL2813 is “Dose-dependent effect”. The inhibition in vivo at 150 mg/kg in [22] was determined as 90%.
